In PubChem BioAssay AID1537 (The Scripps Research Institute Molecular Screening Center, 2009):
Some of the results follow. A number with no mark means an inactive call. Active and inactive are the calls of the source.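 Rule for the calls: active = inhibition above the hit cutoff derived for the primary screen (cut at about 15% in these data); inactive = the rest.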

Target: Serine hydrolase RBBP9 (Homo sapiens) (UniProt O75884)
Assay: RBBP9 serine hydrolase blockers re-tested – biochemical, fluorescence polarization, FP-Rh probe, triplicate, confirmation (AID 1537);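 note: 0% = RBBP9 with DMSO and 100% = wells lacking RBBP9 protein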
Conditions: recombinant RBBP9, FP-Rh probe fluorescence polarization; at 7.94 µM; hits give high values
Summary of the method: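 Compound dosing: one dose, 7.94 µM; Test system: RBBP9 enzyme; Input: RBBP9 at 2.5 µM in dispensed enzyme solution; Control set: no-enzyme and DMSO wells; Technique: fluorescence polarization, excitation 525 nm, emission 598 nm; Times: 30 min enzyme-compound preincubation at 25 °C, 45 min probe labelling; Buffer or medium: Tris/NaCl buffer, pH 8.0, with Pluronic.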

Chain of Serine hydrolase RBBP9 (Homo sapiens) (O75884 whole entry, looked up): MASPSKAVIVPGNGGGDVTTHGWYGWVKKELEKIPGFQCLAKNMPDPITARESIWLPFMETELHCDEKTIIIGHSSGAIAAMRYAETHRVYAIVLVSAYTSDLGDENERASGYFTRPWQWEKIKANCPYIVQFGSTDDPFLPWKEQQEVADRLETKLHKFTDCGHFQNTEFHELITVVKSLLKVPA

Structure (SMILES)	inhibition
COc1cc(C2C(C(=O)OCCC#N)=C(C)NC3=C2S(=O)(=O)c2ccccc23)cc(OC)c1OC (stereo not drawn)	1.17%
CCc1ccccc1NC1c2ccccc2C(=O)N1c1cccnc1 (stereo not drawn)	3.9%
Cc1cc(F)ccc1S(=O)(=O)N1CCCOC1CNC(=O)C(=O)NCCC1=CCCCC1 (stereo not drawn)	10.6%
CCC(=O)N1CCCc2ccccc21	0.8%
C=CS(=O)c1sc(Cl)c(N2CCOCC2)c1[N+](=O)[O-] (stereo not drawn)	34.7% (active)
CCOc1ccc2[nH]c(=O)c(C(c3nnnn3CCOC)N3CCOCC3)cc2c1 (stereo not drawn)	1.76%
Oc1ccc(N=Cc2sc3ccccc3c2Cl)cc1	12.5%
COc1cccc(NC(=O)c2ccc3c(SCC(=O)O)c4c(nc3c2)CCCC4)c1	6.99%
Cn1sc(=O)c2cc(S(=O)(=O)NC3CC3)ccc21	26.9% (active)
O=[N+]([O-])c1c(NCCO)cc(Sc2nc3ccccc3s2)c2nonc12	45.7% (active)
CC(C)OCCCNC(=O)CNC(=O)c1cccs1	11%
Nn1c(Cc2cccc3ccccc23)nnc1SCC(=O)N1CC(=O)Nc2ccccc21	6.4%
CCN(CC)C(=O)N1CCN(C(=O)c2ccc(C)cn2)CC1	9.27%
Cc1ccc(NC(=O)CN2CCC(C(N)=O)CC2)cc1[N+](=O)[O-]	2.36%
COc1ccc2c(c1)C(C)=CC(C)(C)N2C(=O)Nc1ccccc1	2.49%
O=C(CCCC(=O)N(CC(=O)NC1CCCC1)Cc1ccccc1Cl)Nc1ccccn1	1.03%
CC1=NOC(=O)/C1=C\c1ccccc1	4.74%
C/C(=N/Nc1nc(-c2ccccc2)c(CC(=O)O)s1)c1ccccc1	31.2% (active)
COc1cc(/C=N/NC(=O)Nc2ccccc2)ccc1OCCOc1ccccc1C	0.38%
COc1ccc(-n2nnnc2SCc2nc(N)nc(N3CCOCC3)n2)cc1	3.53%
Cc1cc([N+](=O)[O-])nn1Cc1ccc(F)cc1	11.8%
COc1ccc(NS(=O)(=O)c2cc(NC(=O)CC(=O)c3ccc([N+](=O)[O-])cc3)ccc2C)cc1	-3.45%
O=c1[nH]n(-c2ccc([N+](=O)[O-])cc2)c(=O)c2ccccc12	20.4% (active)
CCC(=O)c1ccc(OCC(O)CN2CCN(c3cccc(C(F)(F)F)c3)CC2)cc1 (stereo not drawn)	7.26%
Cc1ccnc(-n2sc3ccccc3c2=O)n1	72.8% (active)
O=C1C=CC(=O)N1c1ccc(N2CCCCC2)cc1	25.9% (active)
COc1ccc(N2C(=O)C3CCCN3C2c2cc(OC)c(OC)cc2OC)cc1 (stereo not drawn)	3.25%
COCCN(Cc1nc(-c2ccc(C(F)(F)F)cc2)no1)C(C)C	1.94%
